ChEMBL document CHEMBL4680229, “Design, synthesis and bioactivity study of N-salicyloyl tryptamine derivatives as multifunctional agents for the treatment of neuroinflammation” (Eur J Med Chem, 2020)
Active and inactive are the calls of the source. No cut-off for these calls is given here.

Assays:
BV-2 [1] = assay: Antiinflammatory activity against LPS-induced mouse BV-2 cells assessed as decrease in ROS production at 10 to 40 uM after 6 hrs by DCFH-DA fluorescence probe based flow cytometric analysis; type: functional, cell-based; settings: dose 10-40 µM
In short: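 BV2 cells with LPS 1 μg/mL and compound at 10, 20 or 40 μM for 6 h, then DCFH-DA 20 μM final for 30 min at 37 °C. Washed in cold PBS and read by flow cytometry, excitation 485 nm and emission 530 nm.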

BV-2 [2] = assay: Cytotoxicity against mouse BV-2 cells assessed as reduction in cell viability after 24 hrs by MTT assay; type: cell-based; settings: BV-2, 24 h
In short: (§1)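 C6 or BV2 cells seeded at 1–5×10^5 per well; after 12 h exposed to 0, 6.25, 12.5, 25, 50 or 100 μM (final, DMSO <0.4%) for 24 h. MTT added for 4 h, dissolved in DMSO, read at 570 nm. IC50 as mean of three independent experiments run in triplicate.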

[3] = Toxicity in Kunming mouse assessed as changes in heart at 1000 mg/kg, po after 14 days; type: organism-based; settings: in vivo, 336 h, time 14 day
In short: (§2)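 Mice, five male and five female, given a single oral dose of 1000 mg/kg and observed for behaviour for 14 days. Heart, liver, kidney and stomach then examined grossly and after H&E staining, compared with vehicle controls.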

[4] = Toxicity in Kunming mouse assessed as changes in stomach at 1000 mg/kg, po after 14 days; type: organism-based; settings: in vivo, 336 h, time 14 day; in short: as §2
Homo sapiens = species on record: Homo sapiens; assay: Selectivity index, ratio of IC50 for inhibition of human COX1 to IC50 for inhibition of human COX2
[5] = Toxicity in Kunming mouse assessed as changes in liver at 1000 mg/kg, po after 14 days; type: organism-based; settings: in vivo, 336 h, time 14 day; in short: as §2
C6 [6] = assay: Antiinflammatory activity against LPS-induced rat C6 cells assessed as decrease in INOS protein expression at 40 uM after 24 hrs by Western blot analysis relative to control; type: functional; parameters: scale not given: the % may be the effect or the level left
In short: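 C6 cells; LPS 10 μg/mL plus compound at 10, 20 or 40 μM for 24 h. Lysates with RIPA/PMSF, 30 μg protein on 8% SDS-PAGE, iNOS immunoblot and densitometry; at least three independent experiments.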

[7] = Half life in Sprague-Dawley rat at 50 mg/kg, ip up to 24 hrs by LC-MS analysis; type: ADME, organism-based; settings: in vivo
In short: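 Male Sprague-Dawley rats, six per group, single 50 mg/kg intraperitoneal dose; parameters derived by non-compartmental analysis using the linear trapezoidal method; mean ± SD, n = 6.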

BV-2 [8] = assay: Antiinflammatory activity against LPS-induced mouse BV-2 cells assessed as decrease in COX2 protein expression at 40 uM after 24 hrs by Western blot analysis; type: functional, cell-based
In short: (§3)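 BV2 cells in DMEM with 10% FBS; LPS 1 μg/mL plus compound at 10, 20 or 40 μM final for 24 h. Lysates in RIPA with 1 mM PMSF; 30 μg protein on 8% SDS-PAGE and blotted for iNOS and COX-2, GAPDH as reference; ECL detection and densitometry; at least three independent experiments.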

[9] = Toxicity in Kunming mouse assessed as behavioral changes at 1000 mg/kg, po up to 14 days; type: organism-based; settings: in vivo, 336 h, time <=14 day; in short: as §2
C6 [10] = assay: Cytotoxicity against rat C6 cells assessed as reduction in cell viability after 24 hrs by MTT assay; type: cell-based; settings: C6, 24 h; in short: as §1
[11] = target: Prostaglandin G/H synthase 2 (Homo sapiens) (UniProt P35354); assay: Inhibition of human COX2 assessed as reduction in PGF2alpha formation using arachidonic acid as substrate incubated for 10 mins by ELISA
C6 [12] = assay: Antiinflammatory activity against LPS-induced rat C6 cells assessed as decrease in GFAP protein expression at 20 uM after 24 hrs by DAPI staining based confocal laser microscopic method; type: functional, cell-based
In short: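 Cells on glass slides with compound at 20 μM final for 24 h: C6 with LPS 10 μg/mL stained for GFAP, BV2 with LPS 1 μg/mL stained for Iba-1. Fixed in 4% paraformaldehyde, blocked in 1% BSA/0.3% Triton X-100, primary antibody 1:100 overnight at 4 °C, secondary 1:200, DAPI mount, confocal imaging. Intensity given as % of LPS group, n = 3.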

C6 [13] = assay: Inhibition of LPS-induced TNFalpha production in rat C6 cells after 24 hrs by ELISA; type: functional, cell-based; settings: dose 10-40 µM
In short: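 C6 cells at 5×10^5 cells/mL stimulated with LPS 10 μg/mL; compound at 10, 20 or 40 μM final for 24 h. Supernatant TNF-α measured by sandwich ELISA at 450 nm; at least three independent experiments.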

BV-2 [14] = assay: Inhibition of LPS-induced TNFalpha production in mouse BV-2 cells after 24 hrs by ELISA; type: functional, cell-based; settings: dose 10-40 µM
In short: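 BV2 cells at 5×10^5 cells/mL stimulated with LPS 1 μg/mL; compound at 10, 20 or 40 μM final for 24 h, DMSO in blanks. Supernatant TNF-α and IL-10 measured by sandwich ELISA and PGE2 by competitive ELISA, OD at 450 nm; at least three independent experiments.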

BV-2 [15] = assay: Antiinflammatory activity against LPS-induced mouse BV-2 cells assessed as decrease in COX2 protein expression after 24 hrs by Western blot analysis; type: functional, cell-based; settings: BV-2, 24 h; in short: as §3
Mus musculus [16] = assay: Antiinflammatory activity against LPS-induced hippocampal neuroinflammatory Kunming mouse model assessed as reduction in iba-1 level in hippocampus at 50 mg/kg, ip administered bid for 6 days by DAPI staining based microscopic method; type: functional, organism-based; settings: time 6.0 day
Mus musculus [17] = assay: Antiinflammatory activity against LPS-induced hippocampal neuroinflammatory Kunming mouse model assessed as reduction in iba-1 level in hippocampus at 50 mg/kg, ip administered bid for 6 days by Western blot analysis; type: functional, organism-based; settings: time 6.0 day

Chain of Prostaglandin G/H synthase 2 (Homo sapiens) (P35354 whole entry, looked up): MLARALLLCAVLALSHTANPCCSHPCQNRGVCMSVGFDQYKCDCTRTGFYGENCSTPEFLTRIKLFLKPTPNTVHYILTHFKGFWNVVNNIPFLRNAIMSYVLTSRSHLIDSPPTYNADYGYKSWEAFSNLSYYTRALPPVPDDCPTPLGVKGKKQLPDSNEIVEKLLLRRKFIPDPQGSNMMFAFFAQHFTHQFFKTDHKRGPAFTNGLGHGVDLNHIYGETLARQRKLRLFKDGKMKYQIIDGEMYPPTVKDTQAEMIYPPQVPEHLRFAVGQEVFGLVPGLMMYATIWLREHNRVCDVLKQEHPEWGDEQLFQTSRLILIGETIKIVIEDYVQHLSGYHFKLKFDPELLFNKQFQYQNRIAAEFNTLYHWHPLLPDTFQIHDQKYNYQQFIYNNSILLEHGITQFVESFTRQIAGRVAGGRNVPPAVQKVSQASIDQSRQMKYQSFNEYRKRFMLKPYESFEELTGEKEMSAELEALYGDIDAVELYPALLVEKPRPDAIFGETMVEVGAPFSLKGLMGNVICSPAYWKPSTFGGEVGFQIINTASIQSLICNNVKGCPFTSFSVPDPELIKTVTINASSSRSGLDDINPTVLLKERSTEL

SMILES	Activity (BV-2 [1])	IC50 (BV-2 [2])	Activity [3]	Activity [4]	Ratio IC50 (Homo sapiens)	Activity [5]	Activity (C6 [6])	half-life [7]	Activity (BV-2 [8])	Activity [9]	IC50 (C6 [10])	IC50 [11]	Activity (C6 [12])	inhibition (C6 [13])	inhibition (BV-2 [14])	IC50 (BV-2 [15])	Activity (Mus musculus [16])	Activity (Mus musculus [17])
O=C(NCCc1c[nH]c2ccc(O)cc12)c1ccccc1Nc1ccccc1	Active	> 100 µM	Non-Toxic	Non-Toxic	0.76	Non-Toxic	95%	2.72 h	Active	Non-Toxic	> 100 µM	0.5 µM	Active	Dose-dependent effect	–	–	–	–
Cc1ccc(C(=O)NCCc2c[nH]c3ccccc23)c(O)c1	Active	> 100 µM	Non-Toxic	Non-Toxic	3.95	Non-Toxic	29%	13.9 h	inactive	Non-Toxic	> 100 µM	4.16 µM	Active	Dose-dependent effect	Dose-dependent effect	> 40 µM	Active	Active
